Compound activity (PubChem)
Most compounds without a hit are left out; they make up all but 1.8% or so of the library.
CCR6 antag = antagonists of human CCR6 receptor. 0.49% of 340,000 active. inhibition, % at 20 µM. P51684. CHO-K1 CCR6 PathHunter beta-arrestin, luminescence, CCL20-stimulated. AID 493098;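 active = compounds whose inhibition of the agonist-driven luminescence signal at 20 µM reaches about 50%, limit read from the data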;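 also: cells stimulated with CCL20 at 14 nM final; plate controls were DMSO with CCL20 for no effect and DMSO without agonist for full effect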
B2AR ag = agonists of human beta-2 adrenergic receptor inducing internalization | P07550 | Am2.2-beta2AR cells, FAP receptor internalization, flow cytometry | response, % (no concentration beside the values) | 0.43% of 340,000 active;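 active = response above a set limit, near 3 SD of response in nonfluorescent compounds, cut at about 42% in these data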
APJ ag = agonists of human APJ apelin receptor. P35414. CHO-K1 APJ PathHunter beta-arrestin, luminescence; 0% DMSO wells, 100% apelin. activation, % at 20 µM. 0.11% of 330,000 active. AID 2520;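 active = activation more than six SD over the plate average, tested at 20 µM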;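 also: 0% = DMSO alone and 100% = apelin-13 at 10 nM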
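assay system = CHO-K1 APJ beta-arrestin complementation cell line | input = cell density 1000 per well | dosing = compound 20 µM once, DMSO 1% | timing = compound 90 min 25 °C, reagent 1 h | measured by = luminescence from split beta-galactosidase complementation, Galacton Star/Emerald II substrate | read-out basis = APJ agonist activity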
APJ antagonist = blocks the human apelin receptor APJ. 0.32% of 330,000 active. CHO-K1 APJ beta-arrestin complementation, luminescence. inhibition, % at 20 µM. P35414;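 active = inhibition above about 40% at 20 µM, limit read from the data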;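 also: cells challenged with 10 nM apelin-13 agonist together with compound; plate controls were apelin-13 plus DMSO wells for no effect and DMSO wells lacking apelin-13 for full effect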
CXCR6 inh = blocks human CXCR6 beta-arrestin recruitment. inhibition, % at 20 µM. O00574. CHO-K1 PathHunter CXCR6 beta-arrestin, luminescence. 0.36% of 360,000 active. AID 602244; in the data active = inhibition above about 34%, passing the limit was not always enough;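 also: antagonist mode with CXCL16 agonist at 10 nM final; 0% = 10 nM CXCL16 with DMSO and 100% = unstimulated wells without agonist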
Target sequence (O00574 whole entry, looked up): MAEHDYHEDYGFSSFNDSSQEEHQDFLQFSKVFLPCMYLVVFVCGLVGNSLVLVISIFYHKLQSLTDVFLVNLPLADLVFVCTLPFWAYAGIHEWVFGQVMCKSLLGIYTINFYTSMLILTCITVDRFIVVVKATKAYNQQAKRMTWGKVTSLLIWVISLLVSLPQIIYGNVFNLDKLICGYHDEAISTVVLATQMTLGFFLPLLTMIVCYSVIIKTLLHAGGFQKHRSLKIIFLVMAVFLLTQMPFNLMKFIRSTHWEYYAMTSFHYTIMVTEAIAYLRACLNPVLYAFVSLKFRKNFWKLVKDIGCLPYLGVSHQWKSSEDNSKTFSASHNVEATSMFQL
EBI2 block = EBI2 (human) antagonism. P32249. EBI2 beta-arrestin recruitment, luminescence, 7a,25-OHC stimulated. inhibition, % at 5 µM. 0.81% of 360,000 active. AID 651636; in the data active = inhibition above about 38%;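 also: enzyme fragment complementation signal reports receptor beta-arrestin coupling in cells; 0% = agonist plus DMSO wells and 100% = wells without agonist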
Active calls of the source: *.

How did CC(=O)c1ccc2ccccc2c1OC(=O)c1ccncc1 do in these assays?
CXCR6 inh: 1; EBI2 block: -22

What do the screens show for `COc1cccc(-c2sc3ccccc3c2-c2ccc(OCCN(C)C)cc2)c1`?
CCR6 antag: 24; B2AR ag: 65*; APJ ag: 0; APJ antagonist: -11; CXCR6 inh: -11; EBI2 block: -2

Results for CCCN1C(=O)/C(=C/c2ccc(C)s2)SC1=Nc1ccc(OC)cc1 ?
CCR6 antag: 22; B2AR ag: 1; APJ ag: -7; APJ antagonist: 13; CXCR6 inh: 10; EBI2 block: 13

What do the screens show for `N#Cc1ccccc1OCC(=O)OCC(=O)NC1CC1`?
CCR6 antag: 2; B2AR ag: -5; APJ ag: 1; APJ antagonist: -12; CXCR6 inh: -6; EBI2 block: -11

What do the screens show for `COc1ccc2[nH]c3c4c(ccc3c2c1)C(=O)C=CC4=O`?
CCR6 antag: 61*; B2AR ag: 61*; APJ ag: 3; APJ antagonist: 21; CXCR6 inh: 30; EBI2 block: 35

Results for CO[C@H]1CN(C)C(=O)c2cc(NC(=O)c3cc(C)on3)ccc2OC[C@@H](C)N(C(=O)C2CC2)C[C@H]1C ?
EBI2 block: -11

How did Cc1cccc(OCC(=O)N2CCN(C(=O)CCC3CCCC3)CC2)c1 do in these assays?
CCR6 antag: 19; B2AR ag: 1; APJ ag: -4; APJ antagonist: 14; CXCR6 inh: -1; EBI2 block: 12

How did Cc1ccccc1CS(=O)(=O)c1nnc([C@H](CC(C)C)NC(=O)OC(C)(C)C)o1 do in these assays?
CCR6 antag: 53*; B2AR ag: 64*; APJ ag: -1; APJ antagonist: 31; CXCR6 inh: 27; EBI2 block: 13

How did CCCCCCNC(=O)c1cn(CC)c2cc(N3CCN(C)CC3)c(F)cc2c1=O do in these assays?
CCR6 antag: 1; B2AR ag: 17; APJ ag: -2; APJ antagonist: -21; CXCR6 inh: 2; EBI2 block: 45*

Results for N#Cc1cc(-c2ccccc2)nnc1Oc1ccccc1 ?
CCR6 antag: -1; B2AR ag: 20; APJ ag: 1; APJ antagonist: 11; CXCR6 inh: -1; EBI2 block: -5

Results for O=C(Nc1ccccc1N1CCCCC1)c1ccc(F)cc1 ?
CCR6 antag: 11; B2AR ag: 1; APJ ag: -1; APJ antagonist: -4; CXCR6 inh: -9; EBI2 block: -9

Results for Cc1c(C(=O)N/N=C/c2cccnc2)sc(=S)n1C ?
CCR6 antag: -8; B2AR ag: 42*; APJ ag: 3; APJ antagonist: -12; CXCR6 inh: -6; EBI2 block: 8

What do the screens show for `COc1ccc(C(=O)NCCCCCCNC(=O)c2ccc(OC)cc2)cc1`?
CCR6 antag: 14; B2AR ag: 8; APJ ag: -4; APJ antagonist: 12; CXCR6 inh: 0; EBI2 block: 3

What do the screens show for `COc1ccc2c(c1)sc1nc(-c3ccccc3)cn12`?
CCR6 antag: 1; B2AR ag: 12; APJ ag: 3; APJ antagonist: -11; CXCR6 inh: -30; EBI2 block: 40*

How did Cc1cc(NC(=O)CC2CCCC2)n(-c2nc3ccccc3[nH]2)n1 do in these assays?
CCR6 antag: 22; B2AR ag: -5; APJ ag: -1; APJ antagonist: 14; CXCR6 inh: 31; EBI2 block: 5

Results for COc1ccc(S(=O)(=O)NC(=O)C2(C)CCN2C(=O)CC2CC2)cc1 (configuration not stated) ?
CXCR6 inh: 0; EBI2 block: -5

Results for COc1cc(NCCCn2cnc3c(OC)ncnc32)cc(OC)c1OC ?
CXCR6 inh: -3; EBI2 block: -14

What do the screens show for `C/C(=N\NC(=O)c1ccc(N/N=C(\C)c2ccc(O)cc2)cc1)c1ccc(O)cc1`?
CCR6 antag: -2; B2AR ag: 21; APJ ag: 5; APJ antagonist: -13; CXCR6 inh: -8; EBI2 block: 2

Results for O=[N+]([O-])c1cccc(/C=N/Nc2nc(C(Cl)(Cl)Cl)nc3ccccc23)c1 ?
CCR6 antag: -4; B2AR ag: -2; APJ ag: 15*; APJ antagonist: -41; CXCR6 inh: -5; EBI2 block: -2

What do the screens show for `CC1(C)OC2OC(C3COC(=O)O3)C(OC(=O)c3ccccc3)C2O1` (configuration not stated)?
CCR6 antag: 2; B2AR ag: 3; CXCR6 inh: 1; EBI2 block: -1

What do the screens show for `CN(Cc1ccccc1F)C(=O)CCNC(=O)c1ccc(C(C)(C)C)cc1`?
CCR6 antag: 6; B2AR ag: -7; APJ ag: -4; APJ antagonist: 10; CXCR6 inh: 1; EBI2 block: -5

How did N#C/C(=C(/O)CCl)c1nc2ccccc2[nH]1 do in these assays?
CCR6 antag: 16; B2AR ag: 2; APJ ag: -7; APJ antagonist: 53*; CXCR6 inh: 28; EBI2 block: -7

How did CC1CCc2c(sc(NC(=O)c3ccc(-c4ccccc4[N+](=O)[O-])o3)c2C#N)C1 (configuration not stated) do in these assays?
CCR6 antag: 58*; B2AR ag: -3; APJ ag: -7; APJ antagonist: 24; CXCR6 inh: 33; EBI2 block: 28

Results for Cc1cccc(C)c1-n1nnnc1C1(C)CCC(=O)N1C1CC1 (configuration not stated) ?
CXCR6 inh: 3; EBI2 block: -8

Results for COC(=O)C1CN(S(=O)(=O)c2ccc(C)cc2)CCN1S(=O)(=O)c1ccc(C)cc1 (configuration not stated) ?
CCR6 antag: 8; B2AR ag: -2; APJ ag: -3; APJ antagonist: 12; CXCR6 inh: 2; EBI2 block: 55*

Results for O=C1C=CC(=O)N1c1ccc(-c2nc3ccccc3o2)cc1 ?
CXCR6 inh: 60*; EBI2 block: -2

Results for Cc1ccc(-c2nn(-c3ccccc3)cc2/C=N/NC(=O)CSc2nnc(C)n2-c2ccccc2)cc1 ?
CCR6 antag: -20; B2AR ag: 89*; APJ ag: -1; APJ antagonist: -12; CXCR6 inh: 2; EBI2 block: 24

Results for CC(=O)Nc1cc(-c2cccc(N)c2)cn2c(-c3ccccc3)cnc12 ?
CXCR6 inh: 2; EBI2 block: 13

How did CCCC(=O)Nc1ccc(C(N)=O)cc1 do in these assays?
CCR6 antag: 4; B2AR ag: -1; APJ ag: 0; APJ antagonist: 19; CXCR6 inh: -4; EBI2 block: -12

Results for NC(Cc1ccc(F)cc1)c1csc(Nc2cc(Oc3ccccc3)ncn2)n1 (configuration not stated) ?
CXCR6 inh: -14; EBI2 block: 0

Results for CC1(C)Cc2c(c(-c3ccco3)nc3sc4c(NCCN5CCOCC5)ncnc4c23)CO1 ?
CCR6 antag: 5; B2AR ag: 42; APJ ag: 1; APJ antagonist: 11; CXCR6 inh: 4; EBI2 block: 12
